STAT1 activator: activators of IFN-gamma induced STAT1 signaling; NIH 3T3 STAT1-luciferase reporter, luminescence; 100% = IFN-gamma alone, no compound; activation (% of control), % at 5.5 µM; 2.6% of 200,000 active;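 active = activation above the screen-wide mean activation plus 3 SD, cut at about 130% in these data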
APP 5'UTR act: APP 5'UTR luciferase reporter activation; SH-SY5Y APP 5'UTR luciferase reporter, luminescence; zero percent = DMSO vehicle wells; activation, % at 2 µM; 1% of 190,000 active; AID 1276;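 active = activation above a set limit, based on mean plus 3 SD of controls, cut at about 140% in these data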
FLuc stim CS: affects firefly luciferase, flagging false hits in luciferase stimulation screens; P08659; ATPlite luciferase biochemical, luminescence, 10 min; 0 = ATP-free wells, 1 = DMSO control; activation factor at 10 µM; 200,000 tested, under 10 active; AID 1027;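 active = luciferase activation factor, scaled between plate controls, of at least 2 with compound at 10 µM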
Target sequence (P08659 whole entry, looked up): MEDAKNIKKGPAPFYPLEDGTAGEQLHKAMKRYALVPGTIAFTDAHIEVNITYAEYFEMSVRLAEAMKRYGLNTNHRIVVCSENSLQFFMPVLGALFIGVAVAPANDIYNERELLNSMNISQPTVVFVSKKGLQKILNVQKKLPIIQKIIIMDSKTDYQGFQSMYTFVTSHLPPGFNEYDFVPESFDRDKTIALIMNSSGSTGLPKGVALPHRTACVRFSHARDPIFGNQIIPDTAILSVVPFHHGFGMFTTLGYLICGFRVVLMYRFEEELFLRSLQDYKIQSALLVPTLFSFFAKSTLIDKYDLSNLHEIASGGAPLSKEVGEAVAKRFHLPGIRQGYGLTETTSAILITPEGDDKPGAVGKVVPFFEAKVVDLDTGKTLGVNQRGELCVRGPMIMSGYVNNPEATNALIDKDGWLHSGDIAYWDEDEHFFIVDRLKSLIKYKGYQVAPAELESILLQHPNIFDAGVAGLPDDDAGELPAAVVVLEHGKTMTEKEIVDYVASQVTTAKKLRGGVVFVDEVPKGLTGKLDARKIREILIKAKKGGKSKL
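Assay system: Luciferase/luciferin reagent mix; Medium: PBS as buffer for the ATP substrate; Dosing: test compounds dosed from 2 mM stocks in 100% DMSO; Times: 10 min, room temperature; Signal: luminescence from luciferase reaction; Read-out: luciferase activation; Controls: No-ATP low control, compound-free enzyme-plus-ATP high control.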
FLuc inhib CS: counter-screen for luciferase assay inhibitors: firefly luciferase inhibition; P08659; ATPLite firefly luciferase biochemical luminescence, 10 min; inhibition, % at 10 µM; 1.5% of 200,000 active; AID 1006;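 active = inhibition above about 50% when tested at 10 µM, limit read from the data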
NF-kB expr up: compounds increasing NF-kB expression in human neuronal cells; NF-kB reporter expression; active compounds read high; fold change at 12.5 µM; 1.6% of 190,000 active; AID 1239; in the data active = fold change above about 3.3
Of the large screens only hits and unclear results are named; the others gave an inactive call. Compounds with a hit are over-represented: about 4.3% of the library has one in this group of screens.

Cn1c(=O)n(C)c2cc(/C=N/NC(N)=S)ccc21	none
COc1ccc(C2CC2/C(C)=N/OC(=O)c2ccc(F)cc2)cc1 (stereo not drawn)	none
CCN1CCN(c2ncnc3c2cnn3-c2ccccc2)CC1	none
COc1ccc(CCNc2cc(C)nc3c(-c4ccccc4)cnn23)cc1OC	none
O=C1C(C=Nc2ccc(F)cc2)=C(O)c2ccccc21	STAT1 activator 149, APP 5'UTR act 148, FLuc inhib CS 77, NF-kB expr up 7.1
Cc1nc(N)sc1-c1csc(Nc2ncccn2)n1	APP 5'UTR act 177.3
CCSc1nnc2c(n1)[nH]c1c(C)cccc12	STAT1 activator 139.0
Nc1ccc2c(c1)OC1(CCCCC1)O2	none
O=C(Nc1ccc2snnc2c1)Nc1cccc2ccccc12	none
COc1ccccc1NC(=O)/C(C#N)=C/c1cc([N+](=O)[O-])ccc1N1CCCC1	none
C=CS(=O)(=O)c1sc(Cl)c(N2CCOCC2)c1[N+](=O)[O-]	STAT1 activator 128.7
COc1ccc2cc3cc(C(=O)NCCCN4CCc5ccccc5C4)sc3nc2c1	STAT1 activator 135, NF-kB expr up 3.7
Nc1nc(SCC(=O)c2cccs2)n[nH]1	none
COc1ccc(/C=N/Nc2nncc3ccccc23)c(OC)c1	STAT1 activator 147.2
Cc1ccc(NC(=O)c2ocnc2C)cc1Cl	STAT1 activator 144.7
CCc1cc2cc(C(=O)Nc3ccc(F)cc3)sc2s1	none
CCOC(=O)N1CCN(C(=O)CSc2ccc(-c3ccc(OC)c(OC)c3)nn2)CC1	none
O=C(NC1=NCCS1)c1cc(-c2ccc(-c3ccccc3)cc2)nc2ccccc12	STAT1 activator 135, FLuc inhib CS 73
O=C(/C=C/Nc1ccc(F)cc1)c1cccs1	APP 5'UTR act 160 (no result: FLuc stim CS, FLuc inhib CS, NF-kB expr up)
COc1cc(C(=O)Nc2ccc(NC(C)=O)cc2)ccc1OCc1ccccc1	none
CC(C)Cc1cc(C(=O)NCc2ccco2)no1	STAT1 activator 130
COc1ccc(CN2C(=O)CC(C(=O)NCCc3ccc(S(N)(=O)=O)cc3)SC2=Nc2ccccc2)cc1 (stereo not drawn)	none
Cc1cccc(-n2c(C)cc(/C=N\NC(=O)c3ccco3)c2C)c1	STAT1 activator 145
COc1ccccc1CN1CCNC(=O)C1CC(=O)NCCc1cnccn1 (stereo not drawn)	none (no result: NF-kB expr up)
CN(CC(=O)N1CCc2ccccc21)S(=O)(=O)c1cccs1	STAT1 activator 130
COc1ccc(C2Nc3ccccc3C(=O)N2c2ccc(C)cc2)cc1Cn1nc(C)c([N+](=O)[O-])c1C (stereo not drawn)	none
NNC(=O)CN1CCCc2ccccc21	STAT1 activator 148.5
CCC(=O)Oc1ccc(C(=O)Nc2ccc3c(c2)OCO3)cc1	STAT1 activator 137, APP 5'UTR act 142
CCOc1ccc(NC(=O)c2ccc(N)cc2)cc1	FLuc inhib CS 70.7
Clc1ccccc1CSc1cc2c(nn1)-c1ccccc1CC2	NF-kB expr up 3.7
CCN(C(=O)COC(=O)C1CCN(S(=O)(=O)c2cccs2)CC1)c1ccccc1	none
O=C(Nc1ccc2c(c1)OCCO2)c1cnc2ccccn2c1=O	STAT1 activator 154 (no result: FLuc stim CS, FLuc inhib CS, NF-kB expr up)
Clc1ccc(OCc2nnc(-c3ccccc3Br)o2)c(Cl)c1	NF-kB expr up 4
COc1cccc(-c2cc(C(=O)Nc3ccccc3SC)no2)c1	STAT1 activator 129
CC(C)(C)C1CCc2sc(C(=O)NNC(=O)CCl)cc2C1 (stereo not drawn)	FLuc inhib CS 57
CC(=O)C(Cc1ccccc1)NC(=O)CN1CCN(Cc2ccccc2)CC1 (stereo not drawn)	none
Clc1ccc(-c2nnc(Sc3nc4ccccc4o3)c3ccccc23)cc1	NF-kB expr up 4.2
COc1cccc(-c2cc(C(=O)NCc3ccco3)no2)c1	none
Cn1c(-c2ccc(F)cc2)cnc1SCC(=O)N1CCCc2ccccc21	none
CCc1ccc(CNC(=O)C(=O)NCC2CCCO2)cc1 (stereo not drawn)	none
CCOC(=O)/C=C/C(=O)N1CCc2ccccc21	none
CCOc1ccc(Br)cc1CNCCN1CCOCC1	none
O=C(Nc1ccc2oc(-c3cccc4ccccc34)nc2c1)c1ncn[nH]1	none
Cc1ccc(NC(=O)CCN2C(=O)c3ccncc3C2=O)cc1	none
Cc1ccccc1Nc1ncnc2c1cnn2-c1ccccc1	STAT1 activator 130
CNC(=O)CSc1ncnc2c1cnn2-c1ccccc1	none
O=C(N/N=C/c1c(O)ccc2ccccc12)c1[nH]ncc1Br	none
O=C(NCCCO)c1nc2ccccc2s1	none
CC(C)(C)C1CCc2onc(C(=O)Nc3cnn(Cc4ccc(F)cc4)c3)c2C1 (stereo not drawn)	none
O=C(c1ccco1)N1CCc2ccccc21	STAT1 activator 133.6
CCOC(=O)c1c(NC(=O)C(=O)N/N=C/c2ccccc2OC)sc2c1CCCCC2	FLuc inhib CS 58.8
Cc1cc(NS(=O)(=O)c2ccc(NC(=S)NC(=O)c3ccc(Br)cc3)cc2)no1	none
Fc1ccccc1CSc1nnc(-c2ccccc2)o1	STAT1 activator 145, APP 5'UTR act 139, NF-kB expr up 5
COc1ccccc1/C=N/NC(=O)CCn1cnc2ccccc21	none
O=C(O)c1c(-c2ccc(Cl)cc2)cn2ccccc12	STAT1 activator 135
COc1c(Cl)cc(Cl)cc1/C=C/C(=O)c1ccc(NC(=O)c2cccs2)cc1	NF-kB expr up 5.66
COc1cccc(-c2cc3nc4c(c(NCC(C)(C)CN(C)C)n3n2)CCCC4)c1	STAT1 activator 140
CC1CCN(c2ccc(NC(=O)Cc3ccccc3)cc2)CC1	STAT1 activator 142
COc1ccc2c(CC(=O)Nc3cccc(S(=O)(=O)N4CCOCC4)c3)coc2c1	none
CCc1ccc(-c2nc(CCl)cs2)cc1	STAT1 activator 147, FLuc inhib CS 65
O=C(NC(=S)Nc1ccc2c(c1)OCCO2)c1ccccc1	APP 5'UTR act 179, FLuc inhib CS 68, NF-kB expr up 4.7
COc1ccc(-c2cc(=Nc3ccc(C(=O)O)cc3)c3cc(C)ccc3o2)cc1	APP 5'UTR act 209, FLuc inhib CS 58
CCOC(=O)c1c(-c2ccccc2Cl)cn2ccccc12	none
CC1CC(C)CN(C(=O)c2ccccc2Nc2ccc(SC(F)F)cc2)C1 (stereo not drawn)	none
Cc1ccc(S(=O)(=O)Oc2ccc(/C=C3\N=C(c4cccc(C)c4)OC3=O)cc2)cc1	none
Nc1c(C(=O)Nc2ccc(Cl)cc2)oc2ccccc12	STAT1 activator 170, APP 5'UTR act 213, NF-kB expr up 5.6
O=C(COC(=O)c1ccc(Br)o1)Nc1ccc(S(=O)(=O)N2CCCC2)cc1	none
COc1ccccc1-n1cc(CN2CCCC(CO)(Cc3cccc(Cl)c3)C2)cn1 (stereo not drawn)	none
O=C(O)/C=C/C(=O)N1CCN(c2cccc(Cl)c2)CC1	none
O=C(CCc1ccccc1)c1ccc2c(c1)OCCCO2	none
O=c1oc2ccccc2cc1-c1csc(NN=C2CCCCC2)n1	none
O=C(c1ccc(Br)o1)N1CCc2ccccc21	STAT1 activator 147.5, FLuc inhib CS 54.0, NF-kB expr up 4.32
CCOc1ccc(NC(=O)c2nsc(Cl)c2Cl)cc1	STAT1 activator 150.0, APP 5'UTR act 234.0, FLuc inhib CS 50.7, NF-kB expr up 6.4

From PubChem
